Test results reported in ChEMBL document CHEMBL4699543, “Preparation and evaluation of soluble epoxide hydrolase inhibitors with improved physical properties and potencies for treating diabetic neuropathic pain” (Bioorg Med Chem, 2020).
One block for each molecule: values may come before it.

Columns and labels:
[1] = Lipophilicity, logP of compound at 100 uM incubated for 90 mins by HPLC analysis; type: physicochemical; settings: for logP: 100 µM
[2] = AUC in mouse at 0.3 mg/kg, po; type: ADME, organism-based; design: dose 0.3 mg/kg; settings: in vivo
Procedure, shortened: (§1)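 Mice (n=4) given oral gavage cassette of 4 compounds, each 0.3 mg/kg, dissolved in 20% PEG400 in oleic acid rich triglycerides; plasma PK parameters calculated by one-compartment model.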

[3] = Cmax in mouse at 0.3 mg/kg, po; type: ADME, organism-based; design: route oral, dose 0.3 mg/kg; settings: in vivo; procedure, shortened: as §1
[4] = Half life in mouse at 0.3 mg/kg, po; type: ADME, organism-based; settings: in vivo; procedure, shortened: as §1
[5] = Tmax in mouse at 0.3 mg/kg, po; type: ADME, organism-based; settings: in vivo; procedure, shortened: as §1

Compound: CC[C@H](C)C(=O)N1CCC(NC(=O)Nc2ccc(C(F)(F)F)cc2)CC1
logP at […], 100 µM [1]: 3.84

Compound: O=C(Nc1ccc(OC(F)(F)F)cc1)NC1CCN(C(=O)C2CCOCC2)CC1
AUC [2]: 6.37 µM·h
logP at […], 100 µM [1]: 3.26
Cmax [3]: 381 nM
half-life [4]: 6.3 h
Tmax [5]: 4.2 h

Compound: O=C(Nc1ccc(OC(F)(F)F)c(F)c1)NC1CCN(C(=O)C2CC2)CC1
logP at […], 100 µM [1]: 4.19

Compound: O=C(Nc1ccc(C(F)(F)F)cc1)NC1CCN(C(=O)c2cc[nH]c2)CC1
logP at […], 100 µM [1]: 3.26

Compound: CCC(=O)N1CCC(NC(=O)Nc2ccc(OC(F)(F)F)c(F)c2)CC1
AUC [2]: 13 µM·h
Cmax [3]: 479 nM
half-life [4]: 13 h
Tmax [5]: 6.7 h

Compound: CC[C@H](C)C(=O)N1CCC(NC(=O)Nc2ccc(OC(F)(F)F)c(F)c2)CC1
AUC [2]: 2.17 µM·h
Cmax [3]: 166 nM
half-life [4]: 3.3 h
Tmax [5]: 5.2 h

Compound: O=C(Nc1ccc(OC(F)(F)F)c(F)c1)NC1CCN(C(=O)C2(C(F)(F)F)CC2)CC1
logP at […], 100 µM [1]: 5.94

Compound: CC[C@H](C)C(=O)N1CCC(NC(=O)Nc2ccc(OC(F)(F)F)c(Br)c2)CC1
logP at […], 100 µM [1]: 8.07

Compound: O=C(Nc1ccc(OC(F)(F)F)c(F)c1)NC1CCN(C(=O)C2CCCOC2)CC1 (stereo not given)
AUC [2]: 0.785 µM·h
Cmax [3]: 112 nM
half-life [4]: 3.2 h
Tmax [5]: 2.1 h

Compound: CCOC(=O)N1CCC(NC(=O)Nc2ccc(OC(F)(F)F)c(F)c2)CC1
logP at […], 100 µM [1]: 5.94

Compound: O=C(Nc1ccc(C(F)(F)F)c(F)c1)NC1CCN(C(=O)C2CCCOC2)CC1 (stereo not given)
logP at […], 100 µM [1]: 3.84

Compound: O=C(Nc1ccc(C(F)(F)F)cc1)NC1CCN(C(=O)C2CCCOC2)CC1 (stereo not given)
logP at […], 100 µM [1]: 3.41

Compound: O=C(Nc1ccc(OC(F)(F)F)cc1)NC1CCN(C(=O)C2CCCOC2)CC1 (racemic)
AUC [2]: 0.483 µM·h
Cmax [3]: 38 nM
half-life [4]: 3.1 h
Tmax [5]: 6.5 h

The remaining lines, values ahead:

logP at […], 100 µM [1]: 4.3
Compound: Cc1occc1C(=O)N1CCC(NC(=O)Nc2ccc(OC(F)(F)F)cc2)CC1

AUC [2]: 10.9 µM·h
Cmax [3]: 423 nM
half-life [4]: 6.6 h
Tmax [5]: 10 h
Compound: CC(C)C(=O)N1CCC(NC(=O)Nc2ccc(OC(F)(F)F)c(F)c2)CC1

logP [1]: 10.62
Compound: CC[C@H](C)C(=O)N1CCC(NC(=O)Nc2ccc(OC(F)(F)F)c(OC(F)(F)F)c2)CC1

logP at […], 100 µM [1]: 5.52
Compound: O=C(Nc1ccc(C(F)(F)F)c(F)c1)NC1CCN(C(=O)C2(C(F)(F)F)CC2)CC1

logP at […], 100 µM [1]: 3.94
Compound: O=C(Nc1ccc(C(F)(F)F)c(F)c1)NC1CCN(C(=O)C2CC2)CC1

logP [1]: 9.02
Compound: CC[C@H](C)C(=O)N1CCC(NC(=O)Nc2ccc(OC(F)(F)F)c(C(F)(F)F)c2)CC1

logP [1]: 3.22
Compound: CC[C@H](C)C(=O)N1CCC(NC(=O)Nc2ccc(C(F)(F)F)cn2)CC1

logP at […], 100 µM [1]: 3.93
Compound: O=C(Nc1ccc(OC(F)(F)F)c(F)c1)NC1CCN(C(=O)N2CCOCC2)CC1

AUC [2]: 5.56 µM·h
logP at […], 100 µM [1]: 3.73
Cmax [3]: 332 nM
half-life [4]: 4.3 h
Tmax [5]: 6.5 h
Compound: O=C(Nc1ccc(OC(F)(F)F)c(F)c1)NC1CCN(C(=O)C2CCOCC2)CC1

logP at […], 100 µM [1]: 3.52
Compound: O=C(Nc1ccc(C(F)(F)F)c(F)c1)NC1CCN(C(=O)C2CCOCC2)CC1

logP at […], 100 µM [1]: 5.46
Compound: CCOC(=O)N1CCC(NC(=O)Nc2ccc(C(F)(F)F)c(F)c2)CC1

logP at […], 100 µM [1]: 3.76
Compound: CCC(=O)N1CCC(NC(=O)Nc2ccc(C(F)(F)F)c(F)c2)CC1

logP at […], 100 µM [1]: 3.37
Compound: O=C(Nc1ccc(C(F)(F)F)cc1)NC1CCN(C(=O)C2=COCC2)CC1

logP at […], 100 µM [1]: 7.7
Compound: CC[C@H](C)C(=O)N1CCC(NC(=O)Nc2ccc(OC(F)(F)F)c(Cl)c2)CC1
